Data on 13 compounds can be found in ChEMBL document CHEMBL3244363, “Studies on biologically active halogenated compounds. 1. Synthesis and central nervous system depressant activity of 2-(fluoromethyl)-3-aryl-4(3H)-quinazolinone derivatives” (J Med Chem, 1979).

The subject of data set [1] is Mus musculus. Briefly: Induction of CNS depressant activity in ip dosed ddk mouse assessed as loss of righting reflex activity over 20 secs. Type of data set: functional. Conditions: Central nervous system. Put shortly: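 Groups of six mice received compound ip as a suspension in CMC solution. Each mouse was laid on its back at 15, 30, 60, 90 and 120 min. The reflex was scored as lost if the animal stayed supine over 20 s. ED50 was estimated from the number of mice losing the reflex.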

The subject of data set [2] is Mus musculus. Briefly: Induction of CNS depressant activity in ip dosed ddk mouse after 30 mins by rotating rod test. The settings on record: Central nervous system, 0.5 h. In kind it is functional. Put shortly:
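Compound was given ip to groups of six mice as a suspension in CMC solution. At 30 min each mouse was set on a rotating rod (3.5 cm diameter, 14 rpm) for 1 min. ED50 was estimated from the number of mice falling off the rod twice during the test.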

The nature of data set [3]: Acute toxicity in ip dosed ddk mouse assessed as lethality after 72 hrs. In kind it is organism-based. The settings on record: in vivo.
In data set [4] the test system is Mus musculus. Briefly: Induction of CNS depressant activity in ip dosed ddk mouse assessed as protection against pentylenetetrazole-induced tonic extensive convulsions administered 30 mins prior to pentylenetetrazole challenge. In kind it is functional. Conditions: Central nervous system. Put shortly: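 In groups of six mice, compound was injected ip as a suspension in CMC solution. Pentylenetetrazole 125 mg/kg was given sc 30 min later. ED50 was estimated from the number of mice protected against death from tonic extensive convulsions within 1 h of the convulsant.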

In data set [5] the test system is Mus musculus. Briefly: Induction of CNS depressant activity in ip dosed ddk mouse assessed as protection against maximal electroshock-induced tonic hind limb extensor seizures administered 30 mins prior to electroshock challenge. Type of data set: functional. Conditions: Central nervous system. Put shortly:
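Six mice per group were dosed ip with compound suspended in CMC solution. After 30 min, a 25 mA alternating current was delivered through corneal electrodes for 0.15 s. ED50 was estimated from the number of mice protected against the tonic hind limb extensor component.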
Background: The maximal electroshock test induces tonic seizures with an electrical stimulus.

Data set [6] has as its system Mus musculus. Briefly: Induction of CNS depressant activity in ip dosed ddk mouse assessed as excitation incidence during loss of righting reflex activity over 20 secs. In kind it is functional, organism-based. Conditions: Central nervous system.

Activity calls are given as the source filed them. The calls are words filed in the database; no cut-off is given here.

The ED50 is the dose that gives a 50% effect, or the effect in half of the subjects. In the case of `O=c1c2ccccc2nc(CF)n1-c1ccccc1`, the ED50 in the data set with Mus musculus [1] worked out at 130 mg/kg; with Mus musculus [2] it was 98 mg/kg; with Mus musculus [4], 95.3 mg/kg; in the data set on Mus musculus [5], 116 mg/kg. Also, the MTD at 72 h in data set [3] is at least 300 mg/kg.

Regarding `O=c1c2ccccc2nc(CF)n1-c1ccc(Cl)cc1Cl`, the ED50 is 18.7 mg/kg in the data set on Mus musculus [1], 16.3 mg/kg with Mus musculus [4] and 8.1 mg/kg in the data set on Mus musculus [5]. For the same compound, in data set [3], the MTD at 72 h was 100 mg/kg. In addition, the outcome in the data set with Mus musculus [6] was Active.

Broadly, the LD50 is the dose at which mortality reaches 50%. As to `Cc1ccccc1-n1c(CF)nc2ccc(N)cc2c1=O` [AFLOQUALONE], the ED50 in the data set on Mus musculus [1] was determined as 35.1 mg/kg; in the data set with Mus musculus [2], 15.6 mg/kg; with Mus musculus [4], 5.4 mg/kg; in the data set with Mus musculus [5], 13.3 mg/kg. Also, the LD50 at 72 h in data set [3] was determined as 315 mg/kg.

For `Cc1cc(Cl)ccc1-n1c(CF)nc2ccccc2c1=O`, the ED50 came to 18.7 mg/kg in the data set on Mus musculus [1], 16.3 mg/kg with Mus musculus [4] and 14.1 mg/kg in the data set with Mus musculus [5]. For the same compound, the LD50 at 72 h in data set [3] is 432 mg/kg. Also, the outcome in the data set on Mus musculus [6] was Active.

As for `Cc1c(Cl)cccc1-n1c(CF)nc2ccccc2c1=O`, the ED50 in the data set with Mus musculus [1] came to 18.4 mg/kg; in the data set with Mus musculus [2] it was 15 mg/kg; in the data set on Mus musculus [4], 16.1 mg/kg; with Mus musculus [5], 15 mg/kg. Also, the LD50 at 72 h in data set [3] came out at 1560 mg/kg.

Consider `Cc1ccccc1-n1c(CF)nc2ccccc2c1=O`, for which the ED50 in the data set on Mus musculus [1] came out at 19.9 mg/kg; with Mus musculus [2] it was 35.1 mg/kg; in the data set with Mus musculus [4] it was 26.6 mg/kg; with Mus musculus [5] it was 25.2 mg/kg. For the same compound, the LD50 at 72 h in data set [3] was 710 mg/kg.

Consider `Cc1ccccc1-n1c(C)nc2ccc(N)cc2c1=O`, for which the ED50 with Mus musculus [1] turned out to be 28.1 mg/kg; in the data set with Mus musculus [2], 27.9 mg/kg; in the data set on Mus musculus [4] it was 8.1 mg/kg; in the data set on Mus musculus [5] it was 25.4 mg/kg.

On to `Cc1ccccc1-n1c(CF)nc2cccc(Cl)c2c1=O`, for which the ED50 in the data set with Mus musculus [1] was 95.7 mg/kg; in the data set on Mus musculus [2], 37.6 mg/kg; with Mus musculus [4] it was 34.9 mg/kg; in the data set on Mus musculus [5], 40.3 mg/kg. In addition, the MTD at 72 h in data set [3] was at least 300 mg/kg.

For `Cc1ccccc1-n1c(CF)nc2ccc(Cl)cc2c1=O`, the ED50 in the data set with Mus musculus [1], in the data set with Mus musculus [2], with Mus musculus [4] and with Mus musculus [5] was over 150 mg/kg throughout. Moreover, the MTD at 72 h in data set [3] is at least 300 mg/kg.

Consider `Cc1ccccc1-n1c(C)nc2ccccc2c1=O` [METHAQUALONE], for which the ED50 was 31.6 mg/kg with Mus musculus [1], 33.7 mg/kg in the data set with Mus musculus [2], 36.7 mg/kg in the data set on Mus musculus [4] and 35.2 mg/kg with Mus musculus [5]. For the same compound, the LD50 at 72 h in data set [3] was determined as 542 mg/kg.

Take `CC(=O)Nc1ccc2nc(CF)n(-c3ccccc3C)c(=O)c2c1`: the ED50 with Mus musculus [1] was over 150 mg/kg; in the data set with Mus musculus [2], over 150 mg/kg; with Mus musculus [4], 75.2 mg/kg; in the data set with Mus musculus [5], over 150 mg/kg. Moreover, the MTD at 72 h in data set [3] is at least 300 mg/kg.

Take `Cc1ccccc1-n1c(CF)nc2ccc([N+](=O)[O-])cc2c1=O`: the ED50 in the data set on Mus musculus [1], with Mus musculus [2], in the data set with Mus musculus [4] and in the data set on Mus musculus [5] was over 150 mg/kg each time. In addition, the MTD at 72 h in data set [3] is at least 300 mg/kg.

`Cc1cc(Cl)ccc1-n1c(CF)nc2cccc(Cl)c2c1=O`: the ED50 in the data set with Mus musculus [1] was over 150 mg/kg; in the data set on Mus musculus [2], over 150 mg/kg; in the data set on Mus musculus [4] it was 88.4 mg/kg; with Mus musculus [5], over 150 mg/kg. In data set [3], the MTD at 72 h is at least 300 mg/kg.
